Calb FLC = C. albicans growth inhibition with fluconazole, primary screen, CaCi-2 strain, Alamar Blue fluorescence; AID 1979, 2009; C. albicans CaCi-2 (fluconazole-resistant clinical isolate) + fluconazole, 48 h; growth inhibition, % (test concentration not listed); 300,000 tested, 0.57% active;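 active = growth inhibition above about 58% in most replicates, limit read from the data, passing the limit was not always enough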;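 note: all wells also contain fluconazole at 8 µg/ml as a sub-toxic cotreatment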
H9c2 TAG inh = inhibitors of triacylglycerol accumulation, primary screen, cell-based, uHTS, fluorescence, H9c2; AID 651582, 2012; H9c2 cells, Nile Red lipid (TAG) fluorescence; cells loaded with 200 µM oleic acid; 230,000 tested, 0.66% active; inhibition, % at 12.5 µM;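 active = pattern-corrected inhibition of lipid staining of at least 50% with the nuclear-stain viability signal not falling by more than 50%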
Efflux pump mplx = inhibitors of Candida efflux pumps in yeast, primary screen, S. cerevisiae, Nile Red, multiplex | S. cerevisiae Candida pump triplex | inhibition, % at 10 µM | 330,000 tested, 0.44% active;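 active = plate passing quality check with inhibition over a set limit, or well fluorescence over plate mean plus 4 SD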;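 note: Nile Red retained in pooled yeast measured as flow cytometry median fluorescence; higher means more Nile Red kept so more efflux inhibition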
MC4R antagonist = MC4R antagonists of cAMP signaling, primary screen, cell-based, TR-FRET, antagonist arm of biased-ligand search | 360,000 tested, 0.48% active | MC4R-expressing cells, MTII-stimulated cAMP, LANCE TR-FRET | Melanocortin receptor 4 (Homo sapiens), P32245 | AID 540295, 2011 | inhibition, % at 6.5 µM;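 active = inhibition above its plate's cutoff, the mean of tested wells on that plate plus 3 SD, cut at about 29% in these data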
Target sequence (P32245 whole entry, looked up): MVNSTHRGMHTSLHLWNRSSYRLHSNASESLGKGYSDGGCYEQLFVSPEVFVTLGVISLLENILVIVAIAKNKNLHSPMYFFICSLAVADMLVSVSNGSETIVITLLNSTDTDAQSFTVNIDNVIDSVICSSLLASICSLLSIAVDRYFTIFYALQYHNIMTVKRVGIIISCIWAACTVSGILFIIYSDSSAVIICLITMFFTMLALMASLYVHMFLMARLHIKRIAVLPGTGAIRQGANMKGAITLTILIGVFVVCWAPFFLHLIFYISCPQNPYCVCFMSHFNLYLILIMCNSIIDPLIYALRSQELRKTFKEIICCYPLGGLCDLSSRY
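system = U2OS cells with stable human MC4R expression | also added = Melanotan II challenge after compound preincubation | dosing = one concentration, 6.5 µM nominal | incubation = compound 30 min, challenge 1 h, detection 1 h | measured by = TR-FRET with Eu-cAMP and labeled anti-cAMP, 671 nm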
MC4R ag barr = MC4R agonists recruiting beta-arrestin, primary screen, cell-based, luminescence, agonist arm of biased-ligand search; activation, % at 8.9 µM; U2OS MC4R beta-arrestin complementation; percent of melanotan II response, DMSO zero; 360,000 tested, 0.98% active; Melanocortin receptor 4 (Homo sapiens), P32245;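 active = activation above a per-plate cutoff, the mean activation of sample wells on that plate plus 3 SD, cut at about 8% in these data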
GalR3 antag = GalR3 antagonists in HEK293 cells, primary screen, cell-based, fluorescence readout; Galanin receptor type 3 (Homo sapiens), O60755; 360,000 tested, 0.44% active; HEK293 GalR3-CNG cAMP membrane potential fluorescence; galR3 body fused to GalR1 C-terminus; inhibition, % at 3 µM;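 active = inhibition above the screen-wide average plus 3 SD, cut at about 13% in these data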;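 note: forskolin and galanin both at EC90 stimulate the cells; cAMP rise reported by CNG channel membrane potential dye signal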
Target sequence (O60755 1-299 limits assumed): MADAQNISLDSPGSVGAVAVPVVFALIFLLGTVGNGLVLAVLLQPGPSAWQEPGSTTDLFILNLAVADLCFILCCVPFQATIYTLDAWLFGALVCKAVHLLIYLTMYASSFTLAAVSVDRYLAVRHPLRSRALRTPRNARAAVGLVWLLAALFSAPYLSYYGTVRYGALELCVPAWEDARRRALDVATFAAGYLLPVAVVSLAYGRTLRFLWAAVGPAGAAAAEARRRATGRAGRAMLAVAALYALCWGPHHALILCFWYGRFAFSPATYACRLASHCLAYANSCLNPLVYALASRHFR
GalR3 conf = GalR3 antagonist hit confirmation, cell-based, fluorescence, triplicate; shares compounds with GalR3 antag; inhibition, % at 3 µM; 1,600 tested, 59% active; HEK293 GalR3 CNG cAMP biosensor, membrane potential fluorescence; galR3 fused to GalR1 carboxy tail; challenged with forskolin and galanin at EC90;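 active = inhibition above the primary screen's cutoff, the mean inhibition of all screened compounds plus 3 SD, cut at about 13% in these data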
HEK-CNG parental = nonspecific cAMP agonists in parental HEK-CNG cells, counter-screen for GalR3 antagonist project, cell-based, fluorescence, high throughput. shares compounds with GalR3 antag. HEK293-CNG parental cells, cAMP membrane potential fluorescence; normalised: DMSO wells 0%, forskolin wells 100%. activation, % at 3 µM. 1,600 tested, 10% active. AID 652268, 2013; in the data active = activation above about 1.3%
Hits are given with their value; n = inactive; u = inconclusive; x = not tested or not shown. A selection: hits, their analogues and other compounds. The true share with any hit is near 2.9%.

SMILES	Calb FLC	H9c2 TAG inh	Efflux pump mplx	MC4R antagonist	MC4R ag barr	GalR3 antag	GalR3 conf	HEK-CNG parental
Cc1ccc(C(=O)Nc2cccc(C(F)(F)F)c2)cc1NC(=O)c1[nH]cnc1C(N)=O	x	n	n	n	n	n	x	x
Nc1cnn(C2OC(CO)C(O)C2O)c(=O)n1 (stereo not given)	n	n	n	n	n	21.2	n	n
ON=C1C2CC=C(c3ccccc3)C1CCC2 (stereo not given)	x	n	x	n	n	n	x	x
COc1ccc(/C=N/NC(=O)C(=O)N2CCCCCC2)cc1[N+](=O)[O-]	n	x	n	n	n	17	22	n
Cc1ccc(NC(=O)CN(C)C(=O)CCCN2C(=O)c3ccccc3C2=O)cc1	n	n	n	n	n	14	n	n
C=CCN(c1ccccc1)S(=O)(=O)c1cccc(C(=O)NC2CCN(Cc3ccccc3)CC2)c1	n	n	n	n	n	89	62	1.4
COc1ccc(CCC(=O)Nc2ccc(Cl)c(S(=O)(=O)N3CCCC3)c2)cc1	n	n	n	n	n	66	112	n
C=CCNc1ncnc2c1ncn2C1OC(CO)C(O)C1O (stereo not given)	n	n	n	n	n	98.8	99.3	n
O=c1c2ccccc2nc(N/N=C/c2ccc(O)cc2)n1O	n	n	n	n	n	n	x	x
C[C@H]1CN=C2N(CCNC(=O)CCC3CCCCC3)[C@H](Cc3ccc(O)cc3)CN21	n	n	n	n	n	17	n	n
N#C/C(=C(/O)COc1ccc(Cl)cc1)c1nc2ccccc2s1	94	n	n	n	n	14	n	1.3
COCCNc1nc(NCc2ccc(C(C)C)cc2)c2sccc2n1	x	n	x	n	n	n	x	x
CN(C)c1ccc(/C=C/c2cc[n+]([O-])cc2)cc1	n	x	n	x	x	x	x	x
O=C(COC(=O)c1cccc(Br)c1)Nc1ccc2[nH]c(=O)[nH]c2c1	n	n	n	n	n	32	49	n
CCOc1ccc2[nH]c(=O)c(CN(Cc3ccco3)C(CC)c3nnnn3Cc3ccccc3)cc2c1 (stereo not given)	n	n	n	n	n	24	n	n
CCc1ccc(NC(=O)C2CCN(S(=O)(=O)c3ccc4c(c3)CC(C)N4C(C)=O)CC2)cc1 (stereo not given)	n	n	n	n	n	38.5	n	n
[O-][n+]1c2cc(C(F)(F)F)ccc2c2n1CCN=C2c1ccc(Cl)cc1	n	n	n	n	n	x	n	n
O=C(NCc1nnnn1-c1ccc(F)cc1)c1ccc(S(=O)(=O)N2CCOCC2)cc1	x	n	x	n	n	n	x	x
N#CC(C#N)C(c1ccsc1)c1c(-c2ccccc2)[nH][nH]c1=O (stereo not given)	n	n	n	n	n	14	17	2.8
CSc1nccc(-c2sc(SC)c(C#N)c2-c2ccccc2)n1	n	n	n	n	n	n	x	x
Cc1cc(/C=N/n2c(COc3ccccc3)nc3ccccc3c2=O)c(O)c([N+](=O)[O-])c1	n	n	n	n	n	31	44	n
Cc1ccc(NC(=O)c2ccccc2NS(=O)(=O)c2ccc(Cl)s2)cc1	78	x	n	n	n	17	33	n
Cc1ccc(S(=O)(=O)N(C)CC(=O)N(C)Cc2cccs2)cc1	x	n	x	n	n	n	x	x
Oc1c(C(c2cccs2)N2CCN(c3ccccc3)CC2)ccc2cccnc12 (stereo not given)	x	x	n	x	x	x	x	x
O=C(NCc1ccccc1)C(CCc1ccccc1)n1c(=O)c(-c2ccccc2)nc2ccccc21 (stereo not given)	x	x	x	x	x	n	x	x
SMILES	Calb FLC	H9c2 TAG inh	Efflux pump mplx	MC4R antagonist	MC4R ag barr	GalR3 antag	GalR3 conf	HEK-CNG parental
CCOC(=O)c1ccc(NC(=O)Nc2nncs2)cc1	x	n	x	n	n	14.0	19.6	1.4
O=[N+]([O-])c1cccc(COc2ccccc2CN2CCCCC2)c1	x	n	x	n	n	n	x	x
O=C(CSc1nc2ccccc2[nH]1)Nc1c(F)c(F)c(F)c(F)c1F	n	n	n	n	n	16.1	n	n
COC(=O)c1c(NC(C)=O)sc2c1CCCC2	n	n	n	n	n	n	x	x
COc1ccccc1-c1cnc(C(O)c2cc(Cl)cc(Cl)c2)[nH]1 (stereo not given)	x	n	x	n	n	n	x	x
COc1cccc(C(=O)N2CCCc3ccccc32)c1OC	x	n	x	n	n	n	x	x
O=C(Nc1ccc(S(=O)(=O)N2CCCCC2)cc1)c1ccc(CN2CCc3ccccc3C2)cc1	n	n	n	n	n	105.9	105.1	n
O=C(Nc1ncccc1O)c1ccc2c(c1)OCCO2	n	n	n	n	n	n	x	x
CCCS(=O)(=O)NC(=O)C1(C)CCN(C(=O)c2ccc(OC)c(F)c2)C1 (stereo not given)	x	n	x	n	n	x	x	x
COC(=O)C1=C(C)N(Cc2ccccc2C(F)(F)F)C(=NCc2ccc(OC)cc2)NC1c1cccc(Cl)c1 (stereo not given)	x	x	x	x	x	n	x	x
CCSc1nc2c(c(=O)[nH]1)C(c1cccnc1)C(C(=O)OC)=C(C)N2 (stereo not given)	n	n	n	n	n	n	x	x
C=CCCC(=O)N1C[C@H]2CON(C)[C@H]2C[C@H]1c1ccc(N2CCCCC2)cc1	x	x	x	x	x	n	x	x
Cc1ccc(NS(=O)(=O)c2cc(OCC(N)=O)c(C)cc2Cl)cc1C	n	n	n	n	n	n	x	x
CCc1ccc(NC(=O)c2n[nH]c(=O)c3ccccc23)cc1	n	n	n	n	n	15	n	n
Cc1cc(C)cc(-n2ncc3c2CCCC3NC(=O)c2cc(C)n(C)n2)c1 (stereo not given)	n	x	n	n	n	n	x	x
Cc1ccc(Sc2sc(=O)n(C)c2S(=O)(=O)c2ccc(C)cc2)cc1	n	n	n	n	n	20.2	n	n
CC(=O)Nc1cnc(-c2ccccc2O)cn1	x	n	x	n	n	n	x	x
COc1cc(/C=N/O)ccc1OCc1ccc(Cl)cc1	u	x	n	x	x	n	x	x
Cc1ccc(/C=C2/NC(=O)N(Cc3ccccc3)C2=O)s1	n	x	n	n	n	n	x	x
N#Cc1ccc2nc(-c3ccc(CN4CCC(n5cc(-c6ccccc6)[nH]c5=O)CC4)cc3)c(-c3ccccc3)nc2c1	x	x	x	x	x	n	x	x

Source: PubChem BioAssay
